Calls of active or inactive are those of the source. No cut-off for these calls is given here.
Assays:
SH-SY5Y [1] = experiment: Potentiation of H2O2-induced cytotoxicity in human SH-SY5Y cells assessed as cell viability at 50 uM pretreated for 24 hrs followed by incubation for 1 hr with H2O2 and incubated in drug-free medium for 22 hrs by MUH reagent based spectrophotometric analysis (reference value: 50.8%); format: functional; details: time 25 hrs, read-out: Activity
Neurosphere [2] = experiment: Toxicity against C57BL/6N mouse neurosphere at 25 to 50 uM measured after 7 days by bright filed microscopy; format: tissue-based; details: in vitro, 168 h
How it was run: (§1)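 Neurospheres from sub-ventricular zone of 8-month-old male C57BL/6N mice, dissociated with Accutase, plated as single cells 5 × 10³/well in suspension in EGF/FGF2/N2/B27 medium with 2.5–50 μM compound or DMSO for 7 days. Daily brightfield live imaging; sphere count and total area per image, aggregates >400 μm² only.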

HepG2 = experiment: Cytotoxicity against human HepG2 cells assessed as cell viability upto 10 uM incubated for 24 hrs by MTT assay; format: toxicity, cell-based; details: hepg2, 24 h
How it was run: (§2)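 HepG2 in MEM with 10% FBS, plated 1.5 × 10⁴ cells/well; after 24 h exposed to 0.010–100 μM compound or vehicle for 24 h. MTT (0.2 mg/mL in PBS) for 2 h at 37 °C, formazan dissolved in DMSO, absorbance at 570 nm. Viability relative to vehicle controls, mean ± SD, n = 4.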

Neurosphere [3] = experiment: Neuroprotective activity against C57BL/6N mouse neurosphere assessed as increase in NPC proliferation by measuring increase in neurospheres number at 2.5 to 5 uM measured after 7 days by bright field microscopy; format: functional, tissue-based; details: dose 2.5-5 µM, time 7.0 day; how it was run: as §1
SH-SY5Y [4] = experiment: Neuroprotective activity against H2O2-induced cytotoxicity in human SH-SY5Y cells assessed as increase in cell viability at 1 to 50 uM pretreated for 24 hrs followed by incubation for 1 hr with H2O2 and incubated in drug-free medium for 22 hrs by MUH reagent based spectrophotometric analysis; format: functional; details: dose 1-50 µM, time 25.0 hrs
How it was run: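 SH-SY5Y pretreated 24 h with 1, 10 or 50 μM compound, exposed 1 h to H2O2, then 22 h recovery in drug-free complete medium. H2O2 level printed as 300 μM in methods but 600 μM in figure legend. Viability by MUH fluorescence (ex 330/em 450 nm) vs untreated cells; one-way ANOVA, Tukey.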

Neurosphere [5] = experiment: Neuroprotective activity against C57BL/6N mouse neurosphere assessed as increase in NPCs spontaneous differentiation by measuring Olig2-positive cells at 2.5 to 5 uM measured after 7 days by immunofluorescence analysis; format: functional, tissue-based; details: dose 2.5-5 µM, time 7.0 day
How it was run: (§3)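 Thirty 7-day neurospheres plated on Matrigel-coated coverslips with 2.5 or 5 μM compound or DMSO, differentiated 7 days, fixed in 4% PFA, immunostained for Nestin, DCX, Olig2 or GFAP with Alexa 555 secondaries, DAPI counterstain. Intensity index = marker-positive intensity / total DAPI intensity; mean ± SD of 3 fields per condition.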

[6] = Cytotoxicity against human HepG2 cells assessed as reduction in cell viability incubated for 24 hrs by MTT assay; format: toxicity, cell-based; how it was run: as §2
Neurosphere [7] = experiment: Neuroprotective activity against C57BL/6N mouse neurosphere assessed as increase in NPCs spontaneous differentiation by measuring GFAP-positive cells at 2.5 to 5 uM measured after 7 days by immunofluorescence analysis; format: functional, tissue-based; details: dose 2.5-5 µM, time 7.0 day; how it was run: as §3
Neurosphere [8] = experiment: Neuroprotective activity against C57BL/6N mouse neurosphere assessed as increase in NPCs spontaneous differentiation by measuring decrease in Nestin-positive cells at 2.5 to 5 uM measured after 7 days by immunofluorescence analysis; format: functional, cell-based; details: dose 2.5-5 µM, time 7.0 day; how it was run: as §3
Neurosphere [9] = experiment: Neuroprotective activity against C57BL/6N mouse neurosphere assessed as increase in NPCs spontaneous differentiation by measuring increase in DCX-positive cells at 2.5 to 5 uM measured after 7 days by immunofluorescence analysis; format: functional, cell-based; details: dose 2.5-5 µM, time 7.0 day; how it was run: as §3
Neurosphere [10] = experiment: Neuroprotective activity against C57BL/6N mouse neurosphere assessed as effect on neurospheres size at 2.5 to 5 uM measured after 7 days by bright field microscopy; format: functional, tissue-based; details: dose 2.5-5 µM, time 7.0 day; how it was run: as §1
SH-SY5Y [11] = experiment: Induction of cell cycle arrest in human SH-SY5Y cells assessed as accumulation of cells at sub-G1 phase at 1 to 10 uM incubated for 72 hrs by propidium iodide staining based flow cytometry; format: functional; details: dose 1-10 µM
How it was run: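 SH-SY5Y exposed to 1 or 10 μM for 72 h, collected, fixed in 70% ice-cold ethanol, stained with propidium iodide-containing cell-cycle reagent 30 min in the dark at room temperature, and analysed by flow cytometry for G0/G1, S, G2/M and sub-G1 fractions; one-way ANOVA, Bonferroni.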

SH-SY5Y [12] = experiment: Induction of cell cycle arrest in human SH-SY5Y cells assessed as proportion of cells at sub-G1 phase at 10 uM incubated for 72 hrs by propidium iodide staining based flow cytometry (reference value: 5.56%)
SH-SY5Y [13] = experiment: Induction of apoptosis in human SH-SY5Y cells assessed as increase in PARP cleavage by measuring decrease in PARP protein expression at 1 uM incubated for 72 hrs by flow cytometry relative to control; format: functional; design: scale not given: the % may be the effect or the level left
How it was run: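 SH-SY5Y cells, cultured in DMEM with 10% FBS at 37 °C and 5% CO2, were treated for 72 h. Cells were fixed in 4% paraformaldehyde and permeabilized with 90% cold methanol. They were stained with anti-PARP (1:100) and then an Alexa Fluor 488 secondary (1:200). Mean fluorescence intensity was read by flow cytometry and expressed as fold change versus control cells.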

SH-SY5Y [14] = experiment: Induction of cell cycle arrest in human SH-SY5Y cells assessed as proportion of cells at sub-G1 phase at 1 uM incubated for 72 hrs by propidium iodide staining based flow cytometry (reference value: 5.56%)
SH-SY5Y [15] = experiment: Cytotoxicity against human SH-SY5Y cells assessed as reduction in cell viability at 1 uM pretreated with antioxidant, NAC for 1 hr followed by incubation with drug for 24 hrs by MUH reagent based spectrophotometric analysis; format: functional
How it was run: (§4)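 SH-SY5Y pretreated 1 h with 2 mM NAC, then exposed to compound at 1 or 10 μM for 24 h. Viability read by MUH hydrolysis (0.01 mg/mL, 30 min, 37 °C; ex 330/em 450 nm) as percent of untreated cells; two-way ANOVA with Tukey post hoc.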

SH-SY5Y [16] = experiment: Induction of apoptosis in human SH-SY5Y cells assessed as increase in caspase-3 activity at 1 uM incubated for 72 hrs by colorimetric assay relative to control; format: functional
How it was run: (§5)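 Cells treated 72 h, collected, PBS-rinsed, lysed on ice 10 min; protein quantified by Bradford. Lysates incubated 2 h at 37 °C with 2× reaction buffer containing 10 mM dithiothreitol and DEVD-pNA caspase-3 substrate. Free pNA read by absorbance at 405 nm; activity expressed as fold over untreated cells. At least 3 independent experiments.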

SH-SY5Y [17] = experiment: Cytotoxicity against human SH-SY5Y cells assessed as reduction in cell viability at 10 uM pretreated with antioxidant, NAC for 1 hr followed by incubation with drug for 24 hrs by MUH reagent based spectrophotometric analysis; format: functional; how it was run: as §4
SH-SY5Y [18] = experiment: Induction of apoptosis in human SH-SY5Y cells assessed as increase in caspase-3 activity at 10 uM incubated for 72 hrs by colorimetric assay relative to control; format: functional; how it was run: as §5

CC1=C(NCCCCNC(=O)CS)C(=O)c2ccccc2C1=O
viability at 50 µM (SH-SY5Y [1]): 28.2% | Activity (Neurosphere [2]): Toxic | Activity (HepG2): Non-Toxic | Activity (Neurosphere [3]): Active | Activity (SH-SY5Y [4]): inactive | Activity (Neurosphere [5]): inactive | IC50 at 24 h [6]: 25.5 µM | Activity (Neurosphere [7]): inactive | Activity (Neurosphere [8]): Active | Activity (Neurosphere [9]): Active | Activity (Neurosphere [10]): inactive

CC1=C(NCc2ccc(C(=O)Nc3ccccc3N)cc2)C(=O)c2ccccc2C1=O
Activity (SH-SY5Y [11]): Active | Activity (SH-SY5Y [12]): 42.32% | Activity (SH-SY5Y [13]): 44.81% | Activity (SH-SY5Y [14]): 28.03% | Activity (SH-SY5Y [15]): inactive | fold change (FC) (SH-SY5Y [16]): 1.2 | Activity (SH-SY5Y [17]): Active | fold change (FC) (SH-SY5Y [18]): 1.7
